Bioassay records: PubChem BioAssay, several laboratories
S1P1 ag pot: S1P1 agonists and agonism potentiators, primary screen, cell-based, primary and confirmation screens, CRE-bla reporter. Sphingosine 1-phosphate receptor 1 (Homo sapiens), P21453. 56,000 compounds, 0.57% hits. activation, % at 9.5 µM. S1P1 CRE-bla cells, forskolin, beta-lactamase FRET, potentiator mode; S1P1 agonist co-added at EC20, 2 nM; 100% = saturating reference agonist, 0% = basal;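 active means activation above a cutoff set at the mean activation of all tested compounds plus 3 SD, cut at about 54% in these data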;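 further: forskolin at 4 µM as EC80 and the EC20 agonist is SEW2871; 100% = SEW2871 at its EC100 plus forskolin at EC80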
M1 agonist: M1 muscarinic receptor agonists, primary screen, CHO-M1 cells, Fluo-4 calcium, agonist mode. Fluo-4 calcium fluorescence; stronger effect = higher value. 64,000 compounds, 3% hits. B-score at 10 µM;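 active means fluorescence rise, raw or as B-score row- and column-corrected plate score, outside the 99.7% band of its plate's samples, either direction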
D1 mod: D1 CRE-luciferase signal change, two-sided – cell-based, HEK293 D1, dopamine EC30, D1 allosteric modulator project, primary screen | B-score at 10 µM | 58,000 compounds, 5.9% hits | dopamine EC30 potentiation; actives deviate in either direction | D(1A) dopamine receptor (Homo sapiens), P21728;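 active means luminescence count or its row- and column-corrected plate score outside the 99.7% band of the plate's sample wells, on either side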
S1P3 ag: human S1P3 receptor agonists, primary screen, cell-based, primary and confirmation, NFAT-BLA reporter | Sphingosine 1-phosphate receptor 3 (Homo sapiens), Q99500 | S1P3 NFAT-BLA reporter cells, agonism, FRET ratio; relative to 1 µM S1P, basal subtracted | activation, % at 4.5 µM | 60,000 compounds, 0.1% hits;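 active means activation above the screen-wide mean plus 3 SD, cut at about 4.5% in these data, passing the limit was not always enough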
Target sequence (Q99500 whole entry, looked up): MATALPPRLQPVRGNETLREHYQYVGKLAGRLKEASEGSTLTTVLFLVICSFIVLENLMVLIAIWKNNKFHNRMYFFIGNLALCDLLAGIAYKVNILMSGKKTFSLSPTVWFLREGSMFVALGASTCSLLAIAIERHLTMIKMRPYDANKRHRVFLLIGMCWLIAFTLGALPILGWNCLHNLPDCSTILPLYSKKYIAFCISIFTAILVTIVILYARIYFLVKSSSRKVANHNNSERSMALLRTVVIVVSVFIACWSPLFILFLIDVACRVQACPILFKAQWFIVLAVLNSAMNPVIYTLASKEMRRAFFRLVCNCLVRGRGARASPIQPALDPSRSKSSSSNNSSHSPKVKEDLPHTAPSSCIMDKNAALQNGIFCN
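Benchmarks: high control 1 µM S1P / System: stable CHO line with human S1P3, Gα16, NFAT-BLA reporter / Dosing: single compound concentration, 4.5 µM final / Timing: 4 h compound at 37 °C, 2 h substrate at RT / Measured by: FRET β-lactamase substrate fluorescence, excitation 405 nm, 460/535 nm emission ratio, background-subtracted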
M1 antag: antagonists of rat M1 muscarinic receptor; CHO-M1 cells, Fluo-4 calcium, ACh EC80 antagonist mode; stronger effect = lower value; Muscarinic acetylcholine receptor M1 (Rattus norvegicus), P08482; B-score at 10 µM; 64,000 compounds, 3.4% hits;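 active means calcium fluorescence response, raw or row-and-column corrected B-score, differing from the plate sample mean either way at a set confidence level, mostly lower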
D1 PAM confirm: D1 receptor positive allosteric modulators, retest, confirmation, cell-based, HEK293 D1, CRE-luciferase, duplicate. shares compounds with D1 mod. dopamine EC30 potentiation; stronger effect = higher value. luminescence at 10 µM. 2,200 compounds, 88% hits;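 active means luminescence in either of two replicates above the same-plate mean plus 3 SD of the low-dose dopamine control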
D1 no dopamine: D1 receptor agonism without dopamine, confirmation, mechanism study for D1 allosteric modulator project, cell-based, HEK293 D1, CRE-luciferase, secondary assay 1; shares compounds with D1 mod; luminescence, no dopamine; stronger effect = higher value; luminescence at 10 µM; 1,900 compounds, 0.8% hits; AID 646, 2007; in the data active means luminescence above about 3900
Isoprot counter: counter-screen for D1 modulators: isoproterenol response in HEK293 cells; shares compounds with D1 mod; HEK293 D1 CRE-luciferase, isoproterenol EC30 counter-screen; stronger effect = higher value; luminescence at 10 µM; 2,200 compounds, 63% hits;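 active means luminescence in either replicate above plate mean of wells with a partly effective reference agonist dose plus 3 SD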;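 further: isoproterenol raises cAMP through native beta-adrenoceptor Gs so signal bypasses D1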
* marks the source's active call; other numbers are inactive results; x = not tested or not shown. Sampled rows, rich in hits. Any-hit rate of the full collection: about 11%.

SMILES	S1P1 ag pot	M1 agonist	D1 mod	S1P3 ag	M1 antag	D1 PAM confirm	D1 no dopamine	Isoprot counter
COc1ccc(-c2nc(CSCC(=O)N3CCc4ccccc4C3)c(C)o2)cc1OC	2.4	-0.137	7.84*	-1.3	-0.0429	7660	1528	3652*
Cc1onc(-c2ccccc2)c1C(=O)N1CCN(C/C=C/c2ccccc2)CC1	25.7	-1.59	-0.0279	-0.6	0.099	x	x	x
Cc1ccccc1C(=O)c1cccn1CC(=O)NCc1ccco1	-4.0	-0.745	-0.128	-1.2	0.715	x	x	x
CCOC(=O)C(O)(CCC(O)(C(=O)OCC)C(=O)OCC)C(=O)OCC	-25.3	-0.553	5*	-2.1	0.589	6712*	1572	2628
c1cc2c(cc1C1=Nn3c(nnc3C3CCCCC3)SC1)OCO2	-12.7	2.01	28.2*	-1.9	0.906	25488*	1768	13072*
C=C(C)CSc1nc(N)c2c(C)c(C)sc2n1	-12.8	0.446	10.9*	-0.2	-0.889	16788*	1564	3412*
Cc1ccc(NCc2nnc(SCC(=O)NCCc3ccccc3)n2C)cc1	1.8	-0.0529	-0.679	-1.1	0.296	x	x	x
CCOC(=O)c1c(NC(=O)CN2CCOCC2)sc2c1CCCC2=O	-25.7	0.0116	5.44*	-0.1	-1.31	8480*	1768	2892*
COc1ccc(C2(C(=O)NCCCN3CCOCC3)CCOCC2)cc1	-2.0	-0.29	0.935	0.0	-1.62	x	x	x
Cn1c(=O)c2c(-c3ccccc3)n3c4ccccc4ncc3c2n(C)c1=O	x	2.72	2.46	-0.8	1.26	x	x	x
COc1cccc(N(C(=O)c2cccs2)c2nc3ccccc3s2)c1	37.1	-1.01	7.59*	0.4	0.813	7024*	x	2952*
CCN(CC)S(=O)(=O)c1cccc2cc(C(=O)O)c(O)cc12	1.3	0.0251	0.00927	-0.4	-0.457	x	x	x
CSc1nc2c(c(=O)[nH]c(=O)n2C)n1C/C=C(\C)Cl	-32.1	1.05	15.1*	-0.6	0.286	24712*	1588	6020*
CCOc1ccc(OCC)c(NC(=O)CN2CCN(c3cccc(C)c3C)CC2)c1	x	0.0629	x	x	-0.566	x	x	x
COC(=O)c1ccc(C2C(C(=O)Nc3ccc(C)cc3C)=C(C)Nc3ncnn32)cc1 (centres undefined)	12.1	-0.0732	-1.12	-0.7	0.28	x	x	x
Cc1ccc(-n2nc(-c3ccc(N)cc3)cc2N)cc1	16.6	-0.715	-1.42	-0.9	0.97	x	x	x
CCOC(=O)N1CCN(C(=O)c2cccn3c(=O)c4sccc4nc23)CC1	x	-1.2	-0.0508	x	0.0147	x	x	x
Cc1cc(NC(=O)c2ccccc2Oc2ccccc2)no1	-16.5	0.00156	6.19*	-1.1	-0.866	9100*	1632	3488
COc1ccc(Cl)c(NCCC(=O)O)c1	7.5	0.979	0.558	0.2	0.398	x	x	x
CCSc1ncnc2c1oc1ccccc12	-16.5	-0.0104	12.2*	-0.8	0.0641	11660*	1868	3360*
COc1ccc(-c2ccc(-c3nnc(-c4ccncc4)o3)cc2)cc1	-0.2	0.224	0.946	-0.7	0.102	x	x	x
CCOc1ccc(OCC)c(NC(=O)CN2CCN(C(=O)c3ccco3)CC2)c1	0.0	-0.166	26.1*	0.1	-0.00425	4124	1704	2052
Cc1nc(SCC(=O)O)c2oc3ccccc3c2n1	-2.5	-0.568	1.41	0.0	0.0463	x	x	x
Cc1ccc2nc(NC3=NCN(Cc4ccccc4)CN3)nc(C)c2c1	-9.9	0.145	-0.478	-1.1	-0.941	x	x	x
CCN(CC)CCN1C(=O)C(=O)/C(=C(/O)c2cccc(OC)c2)C1c1ccccn1 (centres undefined)	-0.1	-0.189	-1.13	-0.5	0.114	x	x	x
SMILES	S1P1 ag pot	M1 agonist	D1 mod	S1P3 ag	M1 antag	D1 PAM confirm	D1 no dopamine	Isoprot counter
O=C1CC(c2cccs2)Cc2nc(NCC3CCCO3)ncc21 (centres undefined)	-5.8	0.713	2.99	0.3	0.526	x	x	x
Cn1cnnc1SCc1ccc(C#N)cc1	-37.7	0.8	-0.0649	-0.3	-0.0165	x	x	x
COc1ccc(NC(=O)N2CCCC(c3nc(-c4ccc(C(C)C)cc4)no3)C2)cc1 (centres undefined)	9.0	-0.148	-0.852	-1.5	0.355	x	x	x
CCS(=O)(=O)n1nc(-c2ccccc2)nc1NCc1ccco1	-7.6	-0.0572	9.8*	-0.5	0.102	9056*	1636	4104*
COc1ccc(Nc2nc(N)nc(CSc3n[nH]c(-c4ccccc4)n3)n2)cc1	-32.0	0.431	5.03*	-0.3	-0.681	6616*	1264	3220*
Cc1sc2ncnc(OCC(=O)N3CCN(S(=O)(=O)c4ccc(Cl)cc4)CC3)c2c1C	7.6	-0.223	5.32	0.3	0.216	x	x	x
O=c1nc2scc(-c3ccccc3)n2c2ccccc12	x	1.03	3.39*	x	-0.728	17356*	1720	3164
COc1cc(Br)cc(-c2nc3c(c(=O)[nH]c(=O)n3Cc3ccccc3)n2C)c1O	x	-0.305	8.24*	x	0.121	26460*	1556	3668*
